Reference: ChEMBL document CHEMBL1759890, “3,5-Disubstituted-indole-7-carboxamides: the discovery of a novel series of potent, selective inhibitors of IKK-β” (Bioorg Med Chem Lett, 2011)

Experiments:
PBMC = test: Antiinflammatory activity in human PBMC assessed as inhibition of LPS-induced TNF-alpha production; format: functional, cell-based
Summary of the method: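 Human peripheral blood mononuclear cells stimulated with LPS. Read-out is inhibition of TNF-α production, reported as pIC50.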

Aurora kinase A = target: T1, Aurora kinase A (Homo sapiens, UniProt O14965); test: Inhibition of Aurora A kinase
T1 sequence (O14965 whole entry): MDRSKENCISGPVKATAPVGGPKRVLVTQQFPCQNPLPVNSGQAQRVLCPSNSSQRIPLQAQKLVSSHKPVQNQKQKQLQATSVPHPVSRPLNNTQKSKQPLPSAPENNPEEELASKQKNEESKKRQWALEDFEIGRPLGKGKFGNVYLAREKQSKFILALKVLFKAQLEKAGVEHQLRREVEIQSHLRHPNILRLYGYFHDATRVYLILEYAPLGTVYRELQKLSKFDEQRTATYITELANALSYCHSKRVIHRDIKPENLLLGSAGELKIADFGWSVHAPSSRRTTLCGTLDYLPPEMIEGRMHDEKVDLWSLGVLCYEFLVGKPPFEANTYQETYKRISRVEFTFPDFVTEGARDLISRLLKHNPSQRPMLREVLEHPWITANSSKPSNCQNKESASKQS

[1] = target: Casein kinase I isoform epsilon (Homo sapiens, UniProt P49674); test: Binding affinity to CSNK1eplison assessed as dissociation constant
[2] = target: T2, Inhibitor of nuclear factor kappa-B kinase subunit beta (Homo sapiens, UniProt O14920); test: Inhibition of IKK-beta
T2 sequence (O14920 whole entry): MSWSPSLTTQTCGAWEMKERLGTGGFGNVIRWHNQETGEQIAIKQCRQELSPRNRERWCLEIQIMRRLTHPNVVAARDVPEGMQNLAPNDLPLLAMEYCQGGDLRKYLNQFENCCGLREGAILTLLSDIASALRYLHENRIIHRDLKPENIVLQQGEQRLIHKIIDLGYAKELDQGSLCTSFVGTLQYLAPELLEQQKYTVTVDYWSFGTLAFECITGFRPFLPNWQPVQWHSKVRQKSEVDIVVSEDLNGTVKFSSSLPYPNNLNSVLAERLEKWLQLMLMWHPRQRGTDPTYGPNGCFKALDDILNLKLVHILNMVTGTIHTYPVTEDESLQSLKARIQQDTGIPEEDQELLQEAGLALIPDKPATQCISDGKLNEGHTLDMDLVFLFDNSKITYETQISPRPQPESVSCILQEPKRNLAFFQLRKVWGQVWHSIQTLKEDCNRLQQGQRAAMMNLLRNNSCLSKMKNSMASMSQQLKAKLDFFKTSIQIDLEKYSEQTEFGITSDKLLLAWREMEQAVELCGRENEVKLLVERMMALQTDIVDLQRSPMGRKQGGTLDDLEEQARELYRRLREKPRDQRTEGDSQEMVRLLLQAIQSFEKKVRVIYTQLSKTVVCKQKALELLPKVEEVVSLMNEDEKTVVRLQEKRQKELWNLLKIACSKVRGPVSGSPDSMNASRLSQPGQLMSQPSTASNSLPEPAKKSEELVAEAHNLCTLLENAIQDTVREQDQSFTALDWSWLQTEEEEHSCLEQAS

[3] = target: T3, Inhibitor of nuclear factor kappa-B kinase subunit epsilon (Homo sapiens, UniProt Q14164); test: Inhibition of IKK-epsilon
T3 sequence (Q14164 whole entry): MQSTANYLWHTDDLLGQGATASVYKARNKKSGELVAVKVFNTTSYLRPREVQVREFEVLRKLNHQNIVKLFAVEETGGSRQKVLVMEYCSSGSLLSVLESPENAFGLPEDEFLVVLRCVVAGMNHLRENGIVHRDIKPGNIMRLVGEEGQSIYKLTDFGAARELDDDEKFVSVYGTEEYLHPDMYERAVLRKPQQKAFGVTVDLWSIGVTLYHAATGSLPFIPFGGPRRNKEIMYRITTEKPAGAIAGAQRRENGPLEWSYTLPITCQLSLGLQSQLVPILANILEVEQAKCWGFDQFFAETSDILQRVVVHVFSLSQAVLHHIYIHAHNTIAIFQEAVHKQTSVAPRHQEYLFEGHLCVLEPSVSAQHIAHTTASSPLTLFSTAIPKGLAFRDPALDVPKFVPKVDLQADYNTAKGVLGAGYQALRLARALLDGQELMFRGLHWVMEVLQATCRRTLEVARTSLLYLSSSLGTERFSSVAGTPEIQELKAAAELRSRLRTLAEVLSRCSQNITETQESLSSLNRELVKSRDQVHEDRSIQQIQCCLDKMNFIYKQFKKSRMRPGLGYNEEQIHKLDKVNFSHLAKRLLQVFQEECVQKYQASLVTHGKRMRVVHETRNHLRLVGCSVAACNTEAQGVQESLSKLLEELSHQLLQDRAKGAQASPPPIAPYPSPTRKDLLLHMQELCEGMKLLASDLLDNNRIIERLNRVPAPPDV

[4] = target: Tyrosine-protein kinase BTK (Homo sapiens, UniProt Q06187); test: Inhibition of BTK
[5] = target: T4, Inhibitor of nuclear factor kappa-B kinase subunit alpha (Homo sapiens, UniProt O15111); test: Inhibition of IKK-alpha
T4 sequence (O15111 whole entry): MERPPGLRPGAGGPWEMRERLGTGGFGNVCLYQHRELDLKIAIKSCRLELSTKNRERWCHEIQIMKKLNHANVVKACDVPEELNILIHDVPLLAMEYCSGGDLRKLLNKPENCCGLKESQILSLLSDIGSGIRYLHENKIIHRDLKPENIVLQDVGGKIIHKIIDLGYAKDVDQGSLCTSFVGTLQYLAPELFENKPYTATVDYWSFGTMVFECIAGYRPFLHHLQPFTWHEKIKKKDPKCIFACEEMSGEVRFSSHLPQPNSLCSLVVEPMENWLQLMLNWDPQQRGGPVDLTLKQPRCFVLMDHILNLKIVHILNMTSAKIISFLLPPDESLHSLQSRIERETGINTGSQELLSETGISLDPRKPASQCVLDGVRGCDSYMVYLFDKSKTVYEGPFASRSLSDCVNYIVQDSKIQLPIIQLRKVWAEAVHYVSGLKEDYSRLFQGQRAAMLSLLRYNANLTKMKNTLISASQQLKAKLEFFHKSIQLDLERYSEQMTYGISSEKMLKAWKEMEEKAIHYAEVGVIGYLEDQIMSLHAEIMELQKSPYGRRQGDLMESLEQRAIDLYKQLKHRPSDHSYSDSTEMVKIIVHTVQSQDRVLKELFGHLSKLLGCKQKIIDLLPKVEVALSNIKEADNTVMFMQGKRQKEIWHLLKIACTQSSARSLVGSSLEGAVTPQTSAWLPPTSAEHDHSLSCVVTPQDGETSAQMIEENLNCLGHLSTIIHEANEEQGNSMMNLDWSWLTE
Summary of the method: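 Done the same way as the IKK-β TR-FRET assay but with 6-His-tagged full-length IKK-α. Buffer is 50 mM HEPES, 10 mM MgCl₂, 1 mM CHAPS pH 7.4, 1 mM DTT, 0.01% w/v BSA. GST-IκBα substrate 25 nM final, ATP 1 μM final, DMSO below 5% final. Error about ±0.3 log units.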

Chain of Casein kinase I isoform epsilon (P49674 whole entry, canonical isoform): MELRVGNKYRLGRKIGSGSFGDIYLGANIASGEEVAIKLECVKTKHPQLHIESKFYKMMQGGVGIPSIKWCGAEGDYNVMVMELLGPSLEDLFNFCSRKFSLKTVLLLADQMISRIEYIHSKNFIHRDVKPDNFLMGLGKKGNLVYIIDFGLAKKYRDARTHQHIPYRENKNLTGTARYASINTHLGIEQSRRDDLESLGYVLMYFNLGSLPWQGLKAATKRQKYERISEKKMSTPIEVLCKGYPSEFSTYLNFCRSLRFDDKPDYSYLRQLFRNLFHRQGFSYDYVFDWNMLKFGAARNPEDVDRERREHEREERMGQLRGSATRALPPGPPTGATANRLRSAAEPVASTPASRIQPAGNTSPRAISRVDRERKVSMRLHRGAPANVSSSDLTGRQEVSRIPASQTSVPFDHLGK
Chain of Tyrosine-protein kinase BTK (Q06187 whole entry): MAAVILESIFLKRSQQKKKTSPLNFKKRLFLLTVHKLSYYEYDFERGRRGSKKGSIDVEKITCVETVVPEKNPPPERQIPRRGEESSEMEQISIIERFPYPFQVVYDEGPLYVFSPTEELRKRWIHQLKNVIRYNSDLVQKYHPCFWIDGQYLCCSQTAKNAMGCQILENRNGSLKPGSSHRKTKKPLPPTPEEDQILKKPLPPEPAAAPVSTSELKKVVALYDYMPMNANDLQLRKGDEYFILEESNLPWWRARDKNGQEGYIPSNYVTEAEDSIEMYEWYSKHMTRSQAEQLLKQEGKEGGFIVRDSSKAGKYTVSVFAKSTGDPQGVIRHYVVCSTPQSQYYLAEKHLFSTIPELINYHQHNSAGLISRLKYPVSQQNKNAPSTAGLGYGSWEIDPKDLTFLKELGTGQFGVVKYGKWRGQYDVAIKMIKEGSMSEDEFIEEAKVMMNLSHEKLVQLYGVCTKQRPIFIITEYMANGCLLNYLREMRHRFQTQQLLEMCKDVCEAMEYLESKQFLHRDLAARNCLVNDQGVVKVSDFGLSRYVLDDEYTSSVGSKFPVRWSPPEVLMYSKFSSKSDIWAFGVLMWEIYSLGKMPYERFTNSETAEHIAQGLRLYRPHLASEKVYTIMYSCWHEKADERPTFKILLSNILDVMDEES

- IC50 (Aurora kinase A): 1.26 µM
- Kd [1]: 1.58 µM
- IC50 [2]: 0.0126 µM
- IC50 [3]: > 3.16 µM
- IC50 [4]: 1.58 µM
- IC50 [5]: 2 µM
Structure (SMILES): CCCS(=O)(=O)N1CCC(c2c[nH]c3c(C(N)=O)cc(-c4ccccc4)cc23)CC1
- IC50 (PBMC): 0.631 µM
